Measurements as given in ChEMBL document CHEMBL5046217, “Discovery of New Imidazo[2,1-b]thiazole Derivatives as Potent Pan-RAF Inhibitors with Promising In Vitro and In Vivo Anti-melanoma Activity” (J Med Chem, 2021).

Key:
[1] = biological target: Serine/threonine-protein kinase B-raf (Homo sapiens, UniProt P15056); experiment: Inhibition of human wild type BRAF using myelin basic protein as substrate in presence of [gamma-33P]ATP incubated for 40 mins by scintillation counting method
Method in brief: (§1)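 Radiometric kinase assay run at Reaction Biology. Kinase (5−10 mU) in 25 mM Tris pH 7.5, 0.02 mM EGTA, 10 mM magnesium acetate with 0.66 mg/mL myelin basic protein and [γ-33P]ATP at 1 μM ATP. Reaction started with Mg-ATP and run 40 min at room temperature, then stopped with 3% phosphoric acid. Spotted on P30 filtermat, washed, scintillation counted.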

[2] = biological target: Serine/threonine-protein kinase B-raf (Homo sapiens, UniProt P15056, V600E); experiment: Inhibition of human BRAF V600E mutant using myelin basic protein as substrate in presence of [gamma-33P]ATP incubated for 40 mins by scintillation counting method; method in brief: as §1
[3] = biological target: RAF proto-oncogene serine/threonine-protein kinase (Homo sapiens, UniProt P04049); experiment: Inhibition of human wild type CRAF using myelin basic protein as substrate in presence of [gamma-33P]ATP incubated for 40 mins by scintillation counting method
[4] = biological target: Tyrosine-protein kinase ABL1 (Homo sapiens, UniProt P00519); experiment: Inhibition of ABL1 (unknown origin) incubated for 1 hr by qPCR analysis
[5] = biological target: Serine/threonine-protein kinase/endoribonuclease IRE1 (Homo sapiens, UniProt O75460); experiment: Inhibition of ERN1 (unknown origin) incubated for 1 hr by qPCR analysis
Method in brief: (§2)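 Competition binding assay. Kinases were either T7-phage-tagged (grown in an E. coli BL21-derived host) or expressed in HEK-293 cells and DNA-tagged. […] Bound kinase was eluted with non-biotinylated ligand and quantified by qPCR.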

[6] = biological target: Fibroblast growth factor receptor 1 (Homo sapiens, UniProt P11362); experiment: Inhibition of FGFR1 (unknown origin) incubated for 1 hr by qPCR analysis
[7] = biological target: T1, Receptor-type tyrosine-protein kinase FLT3 (Homo sapiens, UniProt P36888); experiment: Inhibition of FLT3 (unknown origin) incubated for 1 hr by qPCR analysis; method in brief: as §2
T1 sequence (P36888 whole entry): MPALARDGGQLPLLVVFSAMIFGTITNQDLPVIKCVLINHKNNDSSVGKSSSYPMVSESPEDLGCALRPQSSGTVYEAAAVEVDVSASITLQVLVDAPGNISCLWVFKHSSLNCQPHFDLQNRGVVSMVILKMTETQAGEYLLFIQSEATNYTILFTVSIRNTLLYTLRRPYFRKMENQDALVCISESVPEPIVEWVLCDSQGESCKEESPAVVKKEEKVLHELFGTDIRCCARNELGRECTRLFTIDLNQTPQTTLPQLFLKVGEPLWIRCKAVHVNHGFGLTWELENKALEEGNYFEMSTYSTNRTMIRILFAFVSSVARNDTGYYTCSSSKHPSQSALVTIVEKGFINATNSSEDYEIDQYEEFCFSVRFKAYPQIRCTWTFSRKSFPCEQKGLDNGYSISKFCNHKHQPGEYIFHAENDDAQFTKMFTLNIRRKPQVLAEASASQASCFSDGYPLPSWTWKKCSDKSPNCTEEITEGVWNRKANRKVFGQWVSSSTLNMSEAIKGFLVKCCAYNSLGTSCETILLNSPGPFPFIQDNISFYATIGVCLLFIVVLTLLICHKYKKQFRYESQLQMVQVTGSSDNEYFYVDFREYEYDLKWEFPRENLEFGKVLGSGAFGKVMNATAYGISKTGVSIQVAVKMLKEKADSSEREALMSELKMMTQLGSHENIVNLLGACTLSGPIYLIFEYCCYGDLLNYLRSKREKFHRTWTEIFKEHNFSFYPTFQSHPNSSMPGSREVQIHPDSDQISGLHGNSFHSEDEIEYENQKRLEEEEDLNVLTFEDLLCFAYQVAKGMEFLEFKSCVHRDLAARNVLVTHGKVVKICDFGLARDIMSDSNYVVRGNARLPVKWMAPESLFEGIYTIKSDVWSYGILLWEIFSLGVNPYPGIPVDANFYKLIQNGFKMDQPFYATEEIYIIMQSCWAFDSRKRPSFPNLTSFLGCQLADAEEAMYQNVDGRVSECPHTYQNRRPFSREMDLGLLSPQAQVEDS

[8] = biological target: Homeodomain-interacting protein kinase 1 (Homo sapiens, UniProt Q86Z02); experiment: Inhibition of HIPK1 (unknown origin) incubated for 1 hr by qPCR analysis; method in brief: as §2
[9] = biological target: Mitogen-activated protein kinase 8 (Homo sapiens, UniProt P45983); experiment: Inhibition of MAPK8 (unknown origin) incubated for 1 hr by qPCR analysis; method in brief: as §2
[10] = biological target: Mitogen-activated protein kinase 11 (Homo sapiens, UniProt Q15759); experiment: Inhibition of MAPK11 (unknown origin) incubated for 1 hr by qPCR analysis; method in brief: as §2
[11] = biological target: Mitogen-activated protein kinase 14 (Homo sapiens, UniProt Q16539); experiment: Inhibition of MAPK14 (unknown origin) incubated for 1 hr by qPCR analysis; method in brief: as §2
[12] = biological target: Mitogen-activated protein kinase kinase kinase 20 (Homo sapiens, UniProt Q9NYL2); experiment: Inhibition of ZAK (unknown origin) incubated for 1 hr by qPCR analysis; method in brief: as §2
[13] = Acute toxicity in Hsd:athymic nude-Foxn1nu mouse at 50 to 250 mg/kg; type: organism-based; settings: in vivo, dose 50-250 mg/kg
Method in brief: (§3)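 Male Hsd:Athymic Nude-Foxn1nu mice received the compound by injection at five single doses (50, 100, 250, 500 and 1000 mg/kg), with seven animals per dose group.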

[14] = Acute toxicity in Hsd:athymic nude-Foxn1nu mouse assessed as animal mortality at 500 to 1000 mg/kg; type: organism-based; settings: in vivo, dose 500-1000 mg/kg; method in brief: as §3
[15] = Tmax in Sprague-Dawley rat at 5 mg/kg, po by LC-MS/MS analysis; type: ADME, organism-based; settings: in vivo
Method in brief: (§4)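 Male SD rats, 7−8 weeks, 250−300 g, three per group, dosed 5 mg/kg IV or PO. Vehicle was 5% DMSO/40% PEG400/55% water. Rats fasted 16 h before oral dosing. Samples taken every 30 min and measured by LC/MS/MS with carbamazepine as internal standard. Parameters from non-compartmental analysis of plasma concentration–time profiles.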

[16] = Cmax in Sprague-Dawley rat at 5 mg/kg, po by LC-MS/MS analysis; type: ADME, organism-based; set-up: route oral, dose 5 mg/kg; settings: in vivo
Method in brief: (§5)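 Male SD rats (7–8 weeks, 250–300 g), three per group, were dosed at 5 mg/kg i.v. or p.o. in 5% DMSO/40% PEG400/55% water. Rats were fasted 16 h before oral dosing. Serum was sampled every 30 min and measured by LC/MS/MS with carbamazepine as internal standard. Parameters came from non-compartmental analysis.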

[17] = Half life in Sprague-Dawley rat at 5 mg/kg, iv by LC-MS/MS analysis; type: ADME, organism-based; settings: in vivo; method in brief: as §5
[18] = Half life in Sprague-Dawley rat at 5 mg/kg, po by LC-MS/MS analysis; type: ADME, organism-based; settings: in vivo; method in brief: as §5
[19] = Clearance in Sprague-Dawley rat at 5 mg/kg, iv by LC-MS/MS analysis; type: ADME, organism-based; settings: in vivo; method in brief: as §5
[20] = Volume of distribution in Sprague-Dawley rat at 5 mg/kg, iv by LC-MS/MS analysis; type: ADME, organism-based; settings: in vivo; method in brief: as §4
[21] = Oral bioavailability in Sprague-Dawley rat at 5 mg/kg by LC-MS/MS analysis; type: ADME, organism-based; settings: in vivo; method in brief: as §4
[22] = Apparent permeability across apical to basolateral side in human Caco-2 cells at 5 uM measured every 15 mins for 1 hr by LC-MS/MS analysis; type: ADME, cell-based
[23] = Apparent permeability across basolateral to apical side in human Caco-2 cells at 5 uM measured every 15 mins for 1 hr by LC-MS/MS analysis; type: ADME, cell-based
[24] = Stability in human plasma assessed as parent compound remaining at 10 uM measured after 30 mins by LC-MS analysis; type: ADME, cell-free; settings: read-out: Stability
Method in brief: (§6)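 About 10 μM compound shaken in human or rat plasma at 37 °C for 30 and 120 min. Acetonitrile added, samples centrifuged at 4 °C, and remaining parent in the supernatant quantified by LC−MS. Procaine and diltiazem run as references.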

[25] = Stability in human plasma assessed as parent compound remaining at 10 uM measured after 120 mins by LC-MS analysis; type: ADME, cell-free; settings: read-out: Stability; method in brief: as §6
[26] = Stability in rat plasma assessed as parent compound remaining at 10 uM measured after 30 mins by LC-MS analysis; type: ADME, cell-free; settings: read-out: Stability; method in brief: as §6
[27] = Stability in rat plasma assessed as parent compound remaining at 10 uM measured after 120 mins by LC-MS analysis; type: ADME, cell-free; settings: read-out: Stability; method in brief: as §6

Chain of Mitogen-activated protein kinase 14 (Q16539 whole entry): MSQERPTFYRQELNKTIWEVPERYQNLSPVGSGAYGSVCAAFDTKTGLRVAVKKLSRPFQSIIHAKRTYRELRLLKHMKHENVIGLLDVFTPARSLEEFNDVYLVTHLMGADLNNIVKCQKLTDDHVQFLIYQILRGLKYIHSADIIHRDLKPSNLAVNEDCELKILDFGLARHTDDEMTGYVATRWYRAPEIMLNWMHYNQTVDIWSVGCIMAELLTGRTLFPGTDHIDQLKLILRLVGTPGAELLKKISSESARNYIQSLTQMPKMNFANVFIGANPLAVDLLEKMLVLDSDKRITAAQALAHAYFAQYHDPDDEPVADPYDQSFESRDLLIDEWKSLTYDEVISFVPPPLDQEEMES
Chain of Mitogen-activated protein kinase 8 (P45983 whole entry): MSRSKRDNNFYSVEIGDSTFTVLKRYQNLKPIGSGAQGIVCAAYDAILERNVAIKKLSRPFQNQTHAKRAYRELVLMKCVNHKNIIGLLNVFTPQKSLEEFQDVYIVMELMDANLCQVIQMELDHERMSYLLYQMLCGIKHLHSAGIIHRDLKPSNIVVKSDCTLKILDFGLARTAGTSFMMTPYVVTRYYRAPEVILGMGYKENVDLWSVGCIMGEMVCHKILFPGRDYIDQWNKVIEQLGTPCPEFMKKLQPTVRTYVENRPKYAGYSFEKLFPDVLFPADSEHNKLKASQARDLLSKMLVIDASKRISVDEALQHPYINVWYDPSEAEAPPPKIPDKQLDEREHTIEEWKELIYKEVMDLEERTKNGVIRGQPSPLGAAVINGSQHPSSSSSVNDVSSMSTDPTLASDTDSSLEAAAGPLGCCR
Chain of Serine/threonine-protein kinase B-raf (Homo sapiens, UniProt P15056) (P15056 whole entry): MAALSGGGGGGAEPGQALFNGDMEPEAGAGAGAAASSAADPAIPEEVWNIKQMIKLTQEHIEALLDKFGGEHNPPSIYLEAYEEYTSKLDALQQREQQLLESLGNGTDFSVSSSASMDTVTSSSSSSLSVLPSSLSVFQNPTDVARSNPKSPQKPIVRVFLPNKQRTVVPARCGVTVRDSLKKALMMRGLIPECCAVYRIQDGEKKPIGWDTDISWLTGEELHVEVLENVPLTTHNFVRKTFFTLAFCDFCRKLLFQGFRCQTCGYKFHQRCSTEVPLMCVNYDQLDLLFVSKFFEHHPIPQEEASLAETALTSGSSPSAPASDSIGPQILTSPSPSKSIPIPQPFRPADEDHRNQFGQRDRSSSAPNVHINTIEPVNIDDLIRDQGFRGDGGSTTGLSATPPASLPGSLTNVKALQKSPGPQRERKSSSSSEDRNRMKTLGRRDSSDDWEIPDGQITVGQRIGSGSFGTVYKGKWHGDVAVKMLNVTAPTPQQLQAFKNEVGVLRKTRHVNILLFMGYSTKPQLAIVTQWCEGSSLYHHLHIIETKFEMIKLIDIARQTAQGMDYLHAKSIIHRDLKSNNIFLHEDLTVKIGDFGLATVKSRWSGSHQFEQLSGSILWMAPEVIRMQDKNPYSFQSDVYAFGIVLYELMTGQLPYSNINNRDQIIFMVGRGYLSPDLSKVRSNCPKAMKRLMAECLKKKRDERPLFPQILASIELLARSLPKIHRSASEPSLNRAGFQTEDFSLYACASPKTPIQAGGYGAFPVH
Chain of Mitogen-activated protein kinase kinase kinase 20 (Q9NYL2 whole entry): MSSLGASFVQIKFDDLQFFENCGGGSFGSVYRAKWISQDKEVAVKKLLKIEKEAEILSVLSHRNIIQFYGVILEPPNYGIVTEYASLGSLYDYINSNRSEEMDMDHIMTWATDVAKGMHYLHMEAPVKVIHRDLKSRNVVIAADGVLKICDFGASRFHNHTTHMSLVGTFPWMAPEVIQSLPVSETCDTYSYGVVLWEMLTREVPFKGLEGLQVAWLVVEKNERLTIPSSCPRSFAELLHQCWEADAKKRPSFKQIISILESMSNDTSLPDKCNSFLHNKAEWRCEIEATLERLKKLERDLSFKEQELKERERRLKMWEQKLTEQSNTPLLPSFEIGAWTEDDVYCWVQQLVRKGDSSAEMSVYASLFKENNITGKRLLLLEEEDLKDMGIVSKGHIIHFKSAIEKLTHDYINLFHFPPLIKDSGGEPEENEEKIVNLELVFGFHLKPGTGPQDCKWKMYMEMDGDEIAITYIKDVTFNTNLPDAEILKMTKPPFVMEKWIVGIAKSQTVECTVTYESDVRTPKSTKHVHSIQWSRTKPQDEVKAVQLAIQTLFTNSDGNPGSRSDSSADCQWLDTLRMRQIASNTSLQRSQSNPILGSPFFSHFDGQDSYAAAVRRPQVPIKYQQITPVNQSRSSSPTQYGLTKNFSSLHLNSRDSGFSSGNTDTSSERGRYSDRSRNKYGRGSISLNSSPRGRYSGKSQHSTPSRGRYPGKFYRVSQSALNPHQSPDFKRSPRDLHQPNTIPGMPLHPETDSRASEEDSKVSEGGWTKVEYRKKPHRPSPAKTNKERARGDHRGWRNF
Chain of Homeodomain-interacting protein kinase 1 (Q86Z02 whole entry): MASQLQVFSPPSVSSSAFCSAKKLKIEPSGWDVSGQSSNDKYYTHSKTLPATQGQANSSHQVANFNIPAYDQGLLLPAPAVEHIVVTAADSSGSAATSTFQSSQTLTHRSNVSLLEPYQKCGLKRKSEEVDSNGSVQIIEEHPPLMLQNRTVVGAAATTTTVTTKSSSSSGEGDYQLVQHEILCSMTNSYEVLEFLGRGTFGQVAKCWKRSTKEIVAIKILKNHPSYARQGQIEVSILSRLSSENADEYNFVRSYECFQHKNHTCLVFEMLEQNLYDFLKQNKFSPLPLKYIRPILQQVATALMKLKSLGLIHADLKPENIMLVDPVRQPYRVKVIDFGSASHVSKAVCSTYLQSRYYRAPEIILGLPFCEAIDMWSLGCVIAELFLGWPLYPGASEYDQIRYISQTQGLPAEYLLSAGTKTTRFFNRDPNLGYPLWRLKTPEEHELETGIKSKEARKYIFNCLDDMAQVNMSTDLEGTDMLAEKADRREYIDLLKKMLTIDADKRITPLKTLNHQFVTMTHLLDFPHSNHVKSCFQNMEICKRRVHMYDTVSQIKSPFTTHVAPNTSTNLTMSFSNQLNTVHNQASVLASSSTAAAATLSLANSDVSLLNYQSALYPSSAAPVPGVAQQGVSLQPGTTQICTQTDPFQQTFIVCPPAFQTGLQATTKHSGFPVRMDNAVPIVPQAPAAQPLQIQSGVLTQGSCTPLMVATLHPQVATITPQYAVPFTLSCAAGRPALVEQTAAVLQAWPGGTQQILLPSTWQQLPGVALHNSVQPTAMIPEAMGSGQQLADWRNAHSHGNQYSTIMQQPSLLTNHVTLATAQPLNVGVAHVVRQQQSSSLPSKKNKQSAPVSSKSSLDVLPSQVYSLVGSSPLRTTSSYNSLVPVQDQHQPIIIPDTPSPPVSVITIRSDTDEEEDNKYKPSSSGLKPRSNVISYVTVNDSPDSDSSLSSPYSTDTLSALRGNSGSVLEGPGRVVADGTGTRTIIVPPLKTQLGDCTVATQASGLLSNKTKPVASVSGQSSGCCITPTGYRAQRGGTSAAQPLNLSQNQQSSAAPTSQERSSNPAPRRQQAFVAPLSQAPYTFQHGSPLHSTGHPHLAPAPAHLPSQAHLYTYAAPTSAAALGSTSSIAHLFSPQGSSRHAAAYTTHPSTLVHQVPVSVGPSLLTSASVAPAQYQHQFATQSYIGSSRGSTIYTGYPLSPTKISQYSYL
Chain of Serine/threonine-protein kinase B-raf (Homo sapiens, UniProt P15056, V600E) (P15056 2-766 V600E limits assumed): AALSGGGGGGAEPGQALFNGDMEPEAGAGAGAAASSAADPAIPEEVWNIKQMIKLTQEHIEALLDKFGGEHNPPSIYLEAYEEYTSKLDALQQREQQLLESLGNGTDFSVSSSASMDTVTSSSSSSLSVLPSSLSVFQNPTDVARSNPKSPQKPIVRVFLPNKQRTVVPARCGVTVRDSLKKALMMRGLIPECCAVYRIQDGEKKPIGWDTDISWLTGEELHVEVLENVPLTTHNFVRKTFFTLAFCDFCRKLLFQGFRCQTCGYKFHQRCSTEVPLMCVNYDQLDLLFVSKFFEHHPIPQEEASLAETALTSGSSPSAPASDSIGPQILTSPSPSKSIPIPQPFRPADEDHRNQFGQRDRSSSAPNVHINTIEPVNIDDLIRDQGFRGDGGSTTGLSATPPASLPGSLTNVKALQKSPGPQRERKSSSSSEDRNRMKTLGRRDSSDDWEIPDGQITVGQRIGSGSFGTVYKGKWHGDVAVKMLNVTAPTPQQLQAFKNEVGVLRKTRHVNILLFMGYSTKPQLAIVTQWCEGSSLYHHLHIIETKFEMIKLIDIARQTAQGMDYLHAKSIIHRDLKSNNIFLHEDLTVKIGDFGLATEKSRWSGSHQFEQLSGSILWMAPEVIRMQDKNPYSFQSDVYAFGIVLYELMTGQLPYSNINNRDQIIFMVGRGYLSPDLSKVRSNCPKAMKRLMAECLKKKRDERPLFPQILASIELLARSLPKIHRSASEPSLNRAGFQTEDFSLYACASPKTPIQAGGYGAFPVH
Chain of Mitogen-activated protein kinase 11 (Q15759 whole entry): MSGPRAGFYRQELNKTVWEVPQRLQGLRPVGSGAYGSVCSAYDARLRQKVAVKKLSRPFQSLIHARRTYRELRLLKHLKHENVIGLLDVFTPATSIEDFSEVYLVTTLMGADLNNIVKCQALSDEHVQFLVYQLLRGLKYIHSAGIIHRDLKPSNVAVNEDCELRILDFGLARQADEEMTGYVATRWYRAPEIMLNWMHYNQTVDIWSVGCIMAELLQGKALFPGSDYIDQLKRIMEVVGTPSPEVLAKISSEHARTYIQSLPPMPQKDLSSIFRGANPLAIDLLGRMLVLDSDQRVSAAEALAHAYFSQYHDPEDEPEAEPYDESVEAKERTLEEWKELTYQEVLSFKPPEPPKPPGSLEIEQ

With `CN1CCN(CCNc2nccc(-c3c(-c4cccc(O)c4)nc4sccn34)n2)S1(=O)=O` the IC50 [1] was 2 nM, the IC50 [2] was 0.07 nM and the IC50 [3] was 1.12 nM. It also gave an IC50 [4] of 12400 nM, an IC50 [5] of 11300 nM and an IC50 [6] of 13500 nM. It also gave an IC50 [7] of 1510 nM, an IC50 [8] of 3780 nM and an IC50 [9] of 910 nM. For the same compound, the IC50 [10] was 820 nM, the IC50 [11] was 1020 nM and the IC50 [12] was 9010 nM. The Activity [13] was “Non-Toxic”, the Activity [14] was “Toxic” and the Tmax [15] was 2.08 h. It also gave a Cmax [16] of 96.9 ng/mL, a half-life [17] of 1.72 h and a half-life [18] of 3.35 h. The clearance [19] was 2.07 mL/min/kg, the Vd [20] was 0.578 L/kg and the bioavailability [21] was 6.59%. For the same compound, the Papp A→B at 1 h, 5 µM [22] was 14.2 ×10⁻⁶ cm/s, the Papp B→A at 1 h, 5 µM [23] was 21.8 ×10⁻⁶ cm/s and the remaining at 0.5 h, 10 µM [24] was 97.2%. For the same compound, the remaining at 2 h, 10 µM [25] was 95.4%, the remaining at 0.5 h, 10 µM [26] was 90.6% and the remaining at 2 h, 10 µM [27] was 76.6%.
